Measurements from ChEMBL document CHEMBL5058577, “EUbOPEN Chemogenomics Library 2 (Multiplex)” (2022).

System: Fibroblast
Assay: Multiplex assay against human fibroblast
Assay type: toxicity, cell-based
Summary of the method: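 Hoechst33342, BioTracker Green Microtubule Cytoskeleton Dye, MitoTracker Red and Annexin V Alexa Fluor 680 were added to live cells at seeding, and imaging on a CQ1 microscope at 37°C and 5% CO2 followed compound addition. Gating by CellPathfinder machine learning separated cells into Hoechst high-intensity objects or normal cells, then normal cells into healthy, pyknosed or fragmented nuclei, then pyknosed cells into mitotic or apoptotic. Per cents of healthy-nucleus cells are reported for the tubulin, mitochondrial-mass and membrane-permeability phenotypes.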

[1] = 12 h, 1 µM, compound concentration 1 uM, replicate 1
[2] = 12 h, 1 µM, compound concentration 1 uM, replicate 2
[3] = 12 h, 10 µM, compound concentration 10 uM, replicate 1
[4] = 12 h, 10 µM, compound concentration 10 uM, replicate 2
[5] = 24 h, 1 µM, compound concentration 1 uM, replicate 1
[6] = 24 h, 1 µM, compound concentration 1 uM, replicate 2
[7] = 24 h, 10 µM, compound concentration 10 uM, replicate 1
[8] = 24 h, 10 µM, compound concentration 10 uM, replicate 2
[9] = 48 h, 1 µM, compound concentration 1 uM, replicate 1
[10] = 48 h, 1 µM, compound concentration 1 uM, replicate 2
[11] = 48 h, 10 µM, compound concentration 10 uM, replicate 1
[12] = 48 h, 10 µM, compound concentration 10 uM, replicate 2

## CC(C)(O)C(=O)N1CCN(c2ccc(C(F)(F)F)c(C3=C(c4c[nH]c5ccccc45)C(=O)NC3=O)c2)CC1
[1]
  Population Apoptotic (%): 41%
  Population Fragmented Nuclei (%): 14%
  Population Healthy Nuclei (%): 68%
  Population Hoechst High Intensity Objects (%): 2%
  Population Membrane Permeable-Phenotype (%): 0%
  Population Mitochondria Different-Phenotype (%): 9%
  Population Mitotic Cells (%): 58%
  Population Normal (%): 97%
  Population Pyknosed Nuclei (%): 17%
  Population Tubulin-Different-Phenotype (%): 30%
  Total Cell Count: 144
[2]
  Population Apoptotic (%): 32%
  Population Fragmented Nuclei (%): 30%
  Population Healthy Nuclei (%): 46%
  Population Hoechst High Intensity Objects (%): 5%
  Population Membrane Permeable-Phenotype (%): 5%
  Population Mitochondria Different-Phenotype (%): 5%
  Population Mitotic Cells (%): 67%
  Population Normal (%): 94%
  Population Pyknosed Nuclei (%): 22%
  Population Tubulin-Different-Phenotype (%): 56%
  Total Cell Count: 170
[3]
  Population Apoptotic (%): 33%
  Population Fragmented Nuclei (%): 17%
  Population Healthy Nuclei (%): 50%
  Population Hoechst High Intensity Objects (%): 4%
  Population Membrane Permeable-Phenotype (%): 1%
  Population Mitochondria Different-Phenotype (%): 25%
  Population Mitotic Cells (%): 66%
  Population Normal (%): 96%
  Population Pyknosed Nuclei (%): 32%
  Population Tubulin-Different-Phenotype (%): 83%
  Total Cell Count: 125
[4]
  Population Apoptotic (%): 35%
  Population Fragmented Nuclei (%): 26%
  Population Healthy Nuclei (%): 31%
  Population Hoechst High Intensity Objects (%): 6%
  Population Membrane Permeable-Phenotype (%): 15%
  Population Mitochondria Different-Phenotype (%): 10%
  Population Mitotic Cells (%): 64%
  Population Normal (%): 93%
  Population Pyknosed Nuclei (%): 42%
  Population Tubulin-Different-Phenotype (%): 90%
  Total Cell Count: 137
[5]
  Population Apoptotic (%): 50%
  Population Fragmented Nuclei (%): 22%
  Population Healthy Nuclei (%): 61%
  Population Hoechst High Intensity Objects (%): 1%
  Population Membrane Permeable-Phenotype (%): 0%
  Population Mitochondria Different-Phenotype (%): 3%
  Population Mitotic Cells (%): 50%
  Population Normal (%): 98%
  Population Pyknosed Nuclei (%): 16%
  Population Tubulin-Different-Phenotype (%): 40%
  Total Cell Count: 161
[6]
  Population Apoptotic (%): 31%
  Population Fragmented Nuclei (%): 31%
  Population Healthy Nuclei (%): 45%
  Population Hoechst High Intensity Objects (%): 8%
  Population Membrane Permeable-Phenotype (%): 2%
  Population Mitochondria Different-Phenotype (%): 8%
  Population Mitotic Cells (%): 68%
  Population Normal (%): 91%
  Population Pyknosed Nuclei (%): 23%
  Population Tubulin-Different-Phenotype (%): 58%
  Total Cell Count: 176
[7]
  Population Apoptotic (%): 26%
  Population Fragmented Nuclei (%): 24%
  Population Healthy Nuclei (%): 40%
  Population Hoechst High Intensity Objects (%): 7%
  Population Membrane Permeable-Phenotype (%): 2%
  Population Mitochondria Different-Phenotype (%): 30%
  Population Mitotic Cells (%): 73%
  Population Normal (%): 92%
  Population Pyknosed Nuclei (%): 34%
  Population Tubulin-Different-Phenotype (%): 79%
  Total Cell Count: 131
[8]
  Population Apoptotic (%): 36%
  Population Fragmented Nuclei (%): 27%
  Population Healthy Nuclei (%): 33%
  Population Hoechst High Intensity Objects (%): 3%
  Population Membrane Permeable-Phenotype (%): 6%
  Population Mitochondria Different-Phenotype (%): 20%
  Population Mitotic Cells (%): 63%
  Population Normal (%): 96%
  Population Pyknosed Nuclei (%): 39%
  Population Tubulin-Different-Phenotype (%): 90%
  Total Cell Count: 138
[9]
  Population Apoptotic (%): 64%
  Population Fragmented Nuclei (%): 21%
  Population Healthy Nuclei (%): 61%
  Population Hoechst High Intensity Objects (%): 5%
  Population Membrane Permeable-Phenotype (%): 0%
  Population Mitochondria Different-Phenotype (%): 12%
  Population Mitotic Cells (%): 36%
  Population Normal (%): 94%
  Population Pyknosed Nuclei (%): 17%
  Population Tubulin-Different-Phenotype (%): 38%
  Total Cell Count: 155
[10]
  Population Apoptotic (%): 41%
  Population Fragmented Nuclei (%): 33%
  Population Healthy Nuclei (%): 37%
  Population Hoechst High Intensity Objects (%): 7%
  Population Membrane Permeable-Phenotype (%): 1%
  Population Mitochondria Different-Phenotype (%): 15%
  Population Mitotic Cells (%): 58%
  Population Normal (%): 92%
  Population Pyknosed Nuclei (%): 28%
  Population Tubulin-Different-Phenotype (%): 67%
  Total Cell Count: 165
[11]
  Population Apoptotic (%): 54%
  Population Fragmented Nuclei (%): 33%
  Population Healthy Nuclei (%): 27%
  Population Hoechst High Intensity Objects (%): 12%
  Population Membrane Permeable-Phenotype (%): 0%
  Population Mitochondria Different-Phenotype (%): 53%
  Population Mitotic Cells (%): 45%
  Population Normal (%): 87%
  Population Pyknosed Nuclei (%): 38%
  Population Tubulin-Different-Phenotype (%): 93%
  Total Cell Count: 123
[12]
  Population Fragmented Nuclei (%): 35%
  Population Healthy Nuclei (%): 25%
  Population Hoechst High Intensity Objects (%): 6%
  Population Membrane Permeable-Phenotype (%): 10%
  Population Mitochondria Different-Phenotype (%): 30%
  Population Normal (%): 93%
  Population Pyknosed Nuclei (%): 40%
  Population Tubulin-Different-Phenotype (%): 83%
  Total Cell Count: 129
